Experiment: organ radiation dose estimates, OLINDA 2.0, ICRP-103
Assay type: in vivo, human
Method in brief: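 Whole-body PET-MR ran as nine scans to 214 min. Organ VOIs were drawn in AMIDE, giving decay-corrected %IA per VOI; remainder = whole body minus measured organs. TIACs came from the EXM exponential model (OLINDA 1.1). Per-participant organ doses were computed in OLINDA 2.0 with 73 kg adult male or 60 kg female models. Effective dose (mSv) = organ absorbed doses × ICRP-103 tissue weighting factors.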

COC(=O)[C@@H](N)CC(=O)Nc1ccc2c(c1)Cc1cc([18F])ccc1-2 [[^18F]RP-115, methyl N^4-(7-[^18F]fluoro-9H-fluoren-2-yl)asparaginate]
Effective dose (whole body) (F1 (189 MBq)): 4.54 mSv
Estimated absorbed dose, Adrenals (F1 (189 MBq)): 5.94 mGy
Estimated absorbed dose, Brain (F1 (189 MBq)): 3.21 mGy
Estimated absorbed dose, Breasts (F1 (189 MBq)): 1.71 mGy
Estimated absorbed dose, Colon, left (F1 (189 MBq)): 2.85 mGy
Estimated absorbed dose, Colon, right (F1 (189 MBq)): 2.77 mGy
Estimated absorbed dose, Esophagus (F1 (189 MBq)): 2.98 mGy
Estimated absorbed dose, Eyes (F1 (189 MBq)): 1.59 mGy
Estimated absorbed dose, Gallbladder wall (F1 (189 MBq)): 5.09 mGy
Estimated absorbed dose, Heart wall (F1 (189 MBq)): 4.40 mGy
Estimated absorbed dose, Kidneys (F1 (189 MBq)): 32.6 mGy
Estimated absorbed dose, Liver (F1 (189 MBq)): 8.25 mGy
Estimated absorbed dose, Lungs (F1 (189 MBq)): 10.2 mGy
Estimated absorbed dose, Osteogenic cells (F1 (189 MBq)): 1.77 mGy
Estimated absorbed dose, Ovaries (F1 (189 MBq)): 2.77 mGy
Estimated absorbed dose, Pancreas (F1 (189 MBq)): 5.49 mGy
Estimated absorbed dose, Rectum (F1 (189 MBq)): 3.34 mGy
Estimated absorbed dose, Red marrow (F1 (189 MBq)): 2.26 mGy
Estimated absorbed dose, Salivary glands (F1 (189 MBq)): 1.69 mGy
Estimated absorbed dose, Small intestine (F1 (189 MBq)): 7.43 mGy
Estimated absorbed dose, Spleen (F1 (189 MBq)): 10.1 mGy
Estimated absorbed dose, Stomach wall (F1 (189 MBq)): 3.08 mGy
Estimated absorbed dose, Thymus (F1 (189 MBq)): 7.59 mGy
Estimated absorbed dose, Thyroid (F1 (189 MBq)): 2.36 mGy
Estimated absorbed dose, Urinary bladder wall (F1 (189 MBq)): 16.2 mGy
Estimated absorbed dose, Uterus (F1 (189 MBq)): 4.55 mGy
Effective dose (whole body) (F2, no voiding (355 MBq)): 9.27 mSv
Estimated absorbed dose, Adrenals (F2, no voiding (355 MBq)): 11.7 mGy
Estimated absorbed dose, Brain (F2, no voiding (355 MBq)): 5.33 mGy
Estimated absorbed dose, Breasts (F2, no voiding (355 MBq)): 2.78 mGy
Estimated absorbed dose, Colon, left (F2, no voiding (355 MBq)): 4.83 mGy
Estimated absorbed dose, Colon, right (F2, no voiding (355 MBq)): 4.76 mGy
Estimated absorbed dose, Esophagus (F2, no voiding (355 MBq)): 5.40 mGy
Estimated absorbed dose, Eyes (F2, no voiding (355 MBq)): 2.43 mGy
Estimated absorbed dose, Gallbladder wall (F2, no voiding (355 MBq)): 9.31 mGy
Estimated absorbed dose, Heart wall (F2, no voiding (355 MBq)): 6.93 mGy
Estimated absorbed dose, Kidneys (F2, no voiding (355 MBq)): 93.4 mGy
Estimated absorbed dose, Liver (F2, no voiding (355 MBq)): 15.5 mGy
Estimated absorbed dose, Lungs (F2, no voiding (355 MBq)): 21.1 mGy
Estimated absorbed dose, Osteogenic cells (F2, no voiding (355 MBq)): 2.97 mGy
Estimated absorbed dose, Ovaries (F2, no voiding (355 MBq)): 5.90 mGy
Estimated absorbed dose, Pancreas (F2, no voiding (355 MBq)): 7.60 mGy
Estimated absorbed dose, Rectum (F2, no voiding (355 MBq)): 7.07 mGy
Estimated absorbed dose, Red marrow (F2, no voiding (355 MBq)): 4.01 mGy
Estimated absorbed dose, Salivary glands (F2, no voiding (355 MBq)): 2.62 mGy
Estimated absorbed dose, Small intestine (F2, no voiding (355 MBq)): 9.87 mGy
Estimated absorbed dose, Spleen (F2, no voiding (355 MBq)): 7.49 mGy
Estimated absorbed dose, Stomach wall (F2, no voiding (355 MBq)): 5.08 mGy
Estimated absorbed dose, Thymus (F2, no voiding (355 MBq)): 8.99 mGy
Estimated absorbed dose, Thyroid (F2, no voiding (355 MBq)): 17.5 mGy
Estimated absorbed dose, Urinary bladder wall (F2, no voiding (355 MBq)): 28.7 mGy
Estimated absorbed dose, Uterus (F2, no voiding (355 MBq)): 47.6 mGy
Effective dose (whole body) (F3 (117 MBq)): 2.27 mSv
Estimated absorbed dose, Adrenals (F3 (117 MBq)): 3.65 mGy
Estimated absorbed dose, Brain (F3 (117 MBq)): 1.52 mGy
Estimated absorbed dose, Breasts (F3 (117 MBq)): 1.09 mGy
Estimated absorbed dose, Colon, left (F3 (117 MBq)): 1.77 mGy
Estimated absorbed dose, Colon, right (F3 (117 MBq)): 1.81 mGy
Estimated absorbed dose, Esophagus (F3 (117 MBq)): 1.78 mGy
Estimated absorbed dose, Eyes (F3 (117 MBq)): 1.01 mGy
Estimated absorbed dose, Gallbladder wall (F3 (117 MBq)): 3.38 mGy
Estimated absorbed dose, Heart wall (F3 (117 MBq)): 2.27 mGy
Estimated absorbed dose, Kidneys (F3 (117 MBq)): 21.4 mGy
Estimated absorbed dose, Liver (F3 (117 MBq)): 6.07 mGy
Estimated absorbed dose, Lungs (F3 (117 MBq)): 4.63 mGy
Estimated absorbed dose, Osteogenic cells (F3 (117 MBq)): 1.11 mGy
Estimated absorbed dose, Ovaries (F3 (117 MBq)): 1.54 mGy
Estimated absorbed dose, Pancreas (F3 (117 MBq)): 2.79 mGy
Estimated absorbed dose, Rectum (F3 (117 MBq)): 1.46 mGy
Estimated absorbed dose, Red marrow (F3 (117 MBq)): 1.39 mGy
Estimated absorbed dose, Salivary glands (F3 (117 MBq)): 1.09 mGy
Estimated absorbed dose, Small intestine (F3 (117 MBq)): 3.98 mGy
Estimated absorbed dose, Spleen (F3 (117 MBq)): 3.58 mGy
Estimated absorbed dose, Stomach wall (F3 (117 MBq)): 1.87 mGy
Estimated absorbed dose, Thymus (F3 (117 MBq)): 2.50 mGy
Estimated absorbed dose, Thyroid (F3 (117 MBq)): 2.20 mGy
Estimated absorbed dose, Urinary bladder wall (F3 (117 MBq)): 1.54 mGy
Estimated absorbed dose, Uterus (F3 (117 MBq)): 3.86 mGy
Effective dose (whole body) (F4 (167 MBq)): 3.28 mSv
Estimated absorbed dose, Adrenals (F4 (167 MBq)): 4.53 mGy
Estimated absorbed dose, Brain (F4 (167 MBq)): 2.64 mGy
Estimated absorbed dose, Breasts (F4 (167 MBq)): 1.41 mGy
Estimated absorbed dose, Colon, left (F4 (167 MBq)): 2.41 mGy
Estimated absorbed dose, Colon, right (F4 (167 MBq)): 2.41 mGy
Estimated absorbed dose, Esophagus (F4 (167 MBq)): 2.41 mGy
Estimated absorbed dose, Eyes (F4 (167 MBq)): 1.33 mGy
Estimated absorbed dose, Gallbladder wall (F4 (167 MBq)): 3.61 mGy
Estimated absorbed dose, Heart wall (F4 (167 MBq)): 4.15 mGy
Estimated absorbed dose, Kidneys (F4 (167 MBq)): 28.1 mGy
Estimated absorbed dose, Liver (F4 (167 MBq)): 6.74 mGy
Estimated absorbed dose, Lungs (F4 (167 MBq)): 7.74 mGy
Estimated absorbed dose, Osteogenic cells (F4 (167 MBq)): 1.45 mGy
Estimated absorbed dose, Ovaries (F4 (167 MBq)): 2.17 mGy
Estimated absorbed dose, Pancreas (F4 (167 MBq)): 3.86 mGy
Estimated absorbed dose, Rectum (F4 (167 MBq)): 2.14 mGy
Estimated absorbed dose, Red marrow (F4 (167 MBq)): 1.84 mGy
Estimated absorbed dose, Salivary glands (F4 (167 MBq)): 1.41 mGy
Estimated absorbed dose, Small intestine (F4 (167 MBq)): 8.53 mGy
Estimated absorbed dose, Spleen (F4 (167 MBq)): 3.75 mGy
Estimated absorbed dose, Stomach wall (F4 (167 MBq)): 2.46 mGy
Estimated absorbed dose, Thymus (F4 (167 MBq)): 4.47 mGy
Estimated absorbed dose, Thyroid (F4 (167 MBq)): 2.53 mGy
Estimated absorbed dose, Urinary bladder wall (F4 (167 MBq)): 4.45 mGy
Estimated absorbed dose, Uterus (F4 (167 MBq)): 6.39 mGy
Effective dose (whole body) (Female n=4, mean±SD): 0.0223±0.0033 mSv/MBq
Estimated dose, Adrenals (Female n=4, mean±SD): 0.0307±0.0025 mGy/MBq
Estimated dose, Brain (Female n=4, mean±SD): 0.0152±0.0017 mGy/MBq
Estimated dose, Breasts (Female n=4, mean±SD): 0.00866±0.00067 mGy/MBq
Estimated dose, Esophagus (Female n=4, mean±SD): 0.0152±0.0006 mGy/MBq
Estimated dose, Eyes (Female n=4, mean±SD): 0.00797±0.00081 mGy/MBq
Estimated dose, Gallbladder wall (Female n=4, mean±SD): 0.0259±0.0031 mGy/MBq
Estimated dose, Heart wall (Female n=4, mean±SD): 0.0218±0.0027 mGy/MBq
Estimated dose, Kidneys (Female n=4, mean±SD): 0.197±0.045 mGy/MBq
Estimated dose, Left colon (Female n=4, mean±SD): 0.0146±0.0007 mGy/MBq
Estimated dose, Liver (Female n=4, mean±SD): 0.0449±0.0049 mGy/MBq
Estimated dose, Lungs (Female n=4, mean±SD): 0.0499±0.0088 mGy/MBq
Estimated dose, Osteogenic cells (Female n=4, mean±SD): 0.00899±0.00054 mGy/MBq
Estimated dose, Ovaries (Female n=4, mean±SD): 0.0144±0.0017 mGy/MBq
Estimated dose, Pancreas (Female n=4, mean±SD): 0.0244±0.0033 mGy/MBq
Estimated dose, Rectum (Female n=4, mean±SD): 0.0157±0.0037 mGy/MBq
Estimated dose, Red marrow (Female n=4, mean±SD): 0.0116±0.0005 mGy/MBq
Estimated dose, Right colon (Female n=4, mean±SD): 0.0145±0.0009 mGy/MBq
Estimated dose, Salivary Glands (Female n=4, mean±SD): 0.0085±0.0008 mGy/MBq
Estimated dose, Small intestine (Female n=4, mean±SD): 0.0381±0.0098 mGy/MBq
Estimated dose, Spleen (Female n=4, mean±SD): 0.0319±0.0150 mGy/MBq
Estimated dose, Stomach wall (Female n=4, mean±SD): 0.0153±0.0010 mGy/MBq
Estimated dose, Thymus (Female n=4, mean±SD): 0.0284±0.0082 mGy/MBq

Reference: publication PMC13170702 (Nuclear medicine and biology, 2025)
